Calls of active or inactive are those of the source. No cut-off for these calls is given here.

Data on 1 compound can be found in ChEMBL document CHEMBL4229335 (Eur J Med Chem, 2018).

Test [1] has as its system Bel-7402. In words: Cell cycle arrest in human Bel7402 cells assessed as accumulation of cells at S phase at 0.4 uM after 48 hrs by propidium iodide staining-based flow cytometric analysis (reference value: 12.92%). The class given is functional. The method, boiled down:
(§1)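 Bel-7402 cells were seeded in 6-well plates and grown 24 h at 37 °C. Compound in DMSO was added in triplicate, with DMSO-only controls, for 48 h. Cells were then centrifuged, fixed in 70% ethanol at 4 °C and stained with propidium iodide. DNA content was measured by flow cytometry to give cell-cycle phase distribution.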
On the technique in general: A flow cytometer gives signals particle by particle.

For test [2], the system named is Bel-7402. In words: Induction of apoptosis in human Bel7402 cells assessed as late apoptotic cells at 0.8 uM after 24 hrs by Annexin V-FITC/propidium iodide staining-based flow cytometric analysis (reference value: 0.96%). The class given is functional.
The test system of test [3] is Bel-7402. Nature of the test: Induction of apoptosis in human Bel7402 cells assessed as early apoptotic cells at 1.2 uM after 24 hrs by Annexin V-FITC/propidium iodide staining-based flow cytometric analysis (reference value: 1.07%). The class given is functional.
The test system of test [4] is Bel-7402. In words: Cell cycle arrest in human Bel7402 cells assessed as accumulation of cells at G2 phase at 0.8 uM after 48 hrs by propidium iodide staining-based flow cytometric analysis (reference value: 23.53%). The class given is functional. The method, boiled down: as §1
Test [5] concerns Bel-7402. Nature of the test: Induction of mitochondrial membrane potential in human Bel7402 cells after 48 hrs by JC-1 dye-based flow cytometric analysis. The class given is functional, cell-based. The method, boiled down:
(§2)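 Bel-7402 cells were exposed in triplicate for 48 h to compound or vehicle. Cells were washed with PBS and stained with JC-1 in the dark. The fraction of cells with collapsed versus intact mitochondrial membrane potential was counted by flow cytometry.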

Test [6] has as its system Bel-7402. In words: Induction of mitochondrial membrane potential loss in human Bel7402 cells at 1.2 uM after 48 hrs by JC-1 dye-based flow cytometric analysis (reference value: 7.20%). The class given is functional. The method, boiled down: as §2
Test [7] concerns Bel-7402. Nature of the test: Induction of apoptosis in human Bel7402 cells assessed as late apoptotic cells at 1.2 uM after 24 hrs by Annexin V-FITC/propidium iodide staining-based flow cytometric analysis (reference value: 0.96%). The class given is functional.
For test [8], the system named is Bel-7402. Nature of the test: Induction of apoptosis in human Bel7402 cells assessed as nuclear disintegration at 0.4 to 1.2 uM after 48 hrs by Hoechst […] staining-based fluorescent microscopic analysis. The class given is functional, cell-based. The method, boiled down: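 Bel-7402 cells were seeded in 6-well plates in 2 mL medium and grown 24 h. Compound was then added for 48 h, with a vehicle control. Nuclei were stained with Hoechst 33258 and examined by fluorescence microscopy for chromatin condensation and nuclear disintegration.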

For test [9], the system named is Bel-7402. In words: Cell cycle arrest in human Bel7402 cells assessed as accumulation of cells at S phase at 0.8 uM after 48 hrs by propidium iodide staining-based flow cytometric analysis (reference value: 12.92%). The class given is functional. The method, boiled down:
as §1

In test [10] the test system is Bel-7402. In words: Induction of apoptosis in human Bel7402 cells assessed as upregulation of caspase3 expression after 48 hrs by Western blot analysis. The class given is functional, cell-based. Summed up:
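Bel-7402 cells were treated in triplicate for 48 h at 0, 0.4, 0.8 and 1.2 µM. Protein content of lysates was determined, then lysates were run on 10% SDS-PAGE and transferred to nitrocellulose. Membranes were blocked with 5% fat-free milk, probed with monoclonal antibodies and detected by ECL chemiluminescence.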
(In general: A western blot detects proteins with antibodies after separation by electrophoresis.)

Consider `C=C1C(=O)[C@@]23C(=O)O[C@H]4CCC(C)(C)[C@H]5[C@H](O)OC[C@@]45[C@@H]2CC[C@@H]1[C@H]3OC(=O)c1ccc(N(CCCl)CCCl)cc1`, for which the Activity in test [1] was 15.15%; in test [2] it was 11.31%; in test [3], 41.53%; in test [4] it was 15.87%; in test [5] it was “Dose-dependent effect”; in test [6], 40%. The Activity in [7] is 19.39%; in test [9], 14.42%; in test [10] it was “Dose-dependent effect”. In [8], the result was Active.
